According to ChEMBL document CHEMBL1125583, “Synthesis of an (iodovinyl)misonidazole derivative for hypoxia imaging” (J Med Chem, 1991):

Legend:
[1] = Compound was tested for the partition coefficient between octanol and water.; format: physicochemical
Method in brief: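 Octanol/water partition: octanol and water mutually pre-saturated for 24 h before the study; compound absorbance read at 318 nm in the water-saturated octanol phase and in the octanol-saturated water phase; coefficient taken as the ratio of the two absorbances.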

CaOs-1 cell line = test: Anoxic/Oxic uptake ratio was measured in CaOs-1 cell line at 3h.; format: functional, cell-based; conditions: Canis lupus familiaris
Method in brief: (§1)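 [131I]-labelled agent at 50 μM in 1 mL medium (25 mM HEPES), rinsed then replaced with fresh labelled medium. Monolayers (exponential or unfed plateau phase) held as thin film at 37 °C under 95% air/5% CO2 (oxic) or 95% N2/5% CO2 (anoxic) for 3 h. Cells trypsinized, gamma-counted, uptake as pmol/10^6 cells. Ratio = anoxic/oxic uptake, three plates.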

EMT6 = test: Anoxic/Oxic uptake ratio was measured in EMT-6 cell line at 3h.; format: functional, cell-based; conditions: Mus musculus; method in brief: as §1
RIF-1 = test: Anoxic/Oxic uptake ratio was measured in RIF-1 cell line at 3h.; format: functional, cell-based; conditions: Mus musculus; method in brief: as §1
Rattus norvegicus = species on record: Rattus norvegicus; test: Anoxic/Oxic uptake ratio was measured in rat myocytes at 3h.; format: functional
Method in brief: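 Adult rat myocytes from collagenase dissociation, cultured overnight at 37 °C in modified MEM. Thin medium layer with 50 μM [131I]-labelled agent at 37 °C under 95% air/5% CO2 or 95% N2/5% CO2, anoxia confirmed by dithionite/methylene blue indicator. Cells rinsed cold, EtOH-fixed, counted microscopically, scraped and gamma-counted. Uptake as dpm per cells; eight plates.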

V79 = test: Anoxic/Oxic uptake ratio was measured in V-79 cell line at 3h.; format: functional, cell-based; conditions: Cricetulus griseus; method in brief: as §1

| SMILES | Partition coefficient [1] | Uptake ratio (CaOs-1 cell line) | Uptake ratio (EMT6) | Uptake ratio (RIF-1) | Uptake ratio (Rattus norvegicus) | Uptake ratio (V79) |
| --- | --- | --- | --- | --- | --- | --- |
| COC[C@H](O)Cn1cc(Br)nc1[N+](=O)[O-] | 2.87 |  |  |  |  |  |
| COC[C@H](O)Cn1ccnc1[N+](=O)[O-] | 0.41 |  |  |  |  |  |
| O=[N+]([O-])c1nccn1C[C@@H](O)C/C=C/I | 2.52 | 10.2 | 11 | 23.2 | 22 | 12.5 |
| O=[N+]([O-])c1nccn1C[C@@H](O)CF | 0.4 | 18 | 12.6 | 28.5 | 20.3 | 27.3 |
